These results are taken from ChEMBL document CHEMBL1932929, “Lead optimization of 2-(piperidin-3-yl)-1H-benzimidazoles: identification of 2-morpholin- and 2-thiomorpholin-2-yl-1H-benzimidazoles as selective and CNS penetrating H₁-antihistamines for insomnia” (Bioorg Med Chem Lett, 2012).

Data set [1] in a line: Lipophilicity, log P of the compound. It counts as physicochemical. Conditions: octanol/water. The essentials: (§1)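 Calculated values, not experimentally measured.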
A short description of data set [2]: Dissociation constant, pKa of the compound. It counts as physicochemical. The essentials:
as §1

Data set [3] in a line: Drug uptake in brain of Sprague-Dawley rat at 10 mg/kg, po measured after 4 hrs. It counts as ADME, organism-based. Further details: dose 10 mg/kg, route oral. To be noted: read-out: Drug uptake.
Data set [4] can be described thus: Drug uptake in brain of Sprague-Dawley rat at 30 mg/kg, po measured after 4 hrs. Conditions: read-out: Drug uptake. It counts as ADME, organism-based. Further details: dose 30 mg/kg, route oral. The essentials: (§2)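 Single oral dose to Sprague Dawley rats; plasma and brain levels measured at 4 h; brain/plasma ratio taken from these 4 h levels.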
Data set [5] can be described thus: Ratio drug uptake in brain to plasma of Sprague-Dawley rat at 30 mg/kg, po measured after 4 hrs. It counts as ADME, organism-based. Further details: dose 30 mg/kg, route oral. To be noted: read-out: BPR. The essentials:
as §2

Data set [6] is described as follows: Drug uptake in plasma of Sprague-Dawley rat at 30 mg/kg, po measured after 4 hrs. It counts as ADME, organism-based. Also on record: dose 30 mg/kg, route oral. Conditions: read-out: Drug uptake. In short, it runs like this: as §2

Compound `Cc1ccc(Cn2c(C3CNCCO3)nc3ccccc32)cc1C` (single isomer, unassigned; (+)) displayed a lipophilicity (logP) in data set [1] of 3.4. In data set [2], this compound displayed a pKa of 7.4.

On to `CN(CC1CCOCC1)C1CCN(c2nc3ccccc3n2Cc2ccc(F)cc2)CC1`, for which the concentration at 4 h in data set [3] was 94 ng/g.

Regarding `Cc1ccc(Cn2c([C@@H]3CNCCS3)nc3ccccc32)cc1C`, in data set [1], the logP amounted to 3.3. The compound also registered a pKa in data set [2] of 7.5.

Regarding `COc1ccc(Cn2c([C@H]3CNCCS3)nc3ccccc32)cc1`, the concentration at 4 h in data set [4] amounted to 380 ng/g; in data set [6], 260 ng/mL. For the same compound, in data set [5], the Kp at 4 h is 1.4.
